Data on 16 compounds can be found in ChEMBL document CHEMBL1131111, “Synthesis and anti-HIV-1 activity of novel 2,3-dihydro-7H-thiazolo[3,2-a]pyrimidin-7-ones” (1998).

Common to all, as to type: functional
Test [1] concerns Human immunodeficiency virus 1. Description: Effective dose required for 50% inhibition of HIV-1 antigen production in MT-4 cultures.
In test [2] the test system is MT4. Description: Selectivity index is the ratio between CD50 and IC50 values of the compound. A digest of the protocol: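 Selectivity index calculated as CD50 (MTT, uninfected MT-4 cells) divided by ED50 (HIV-1 antigen ELISA, infected MT-4 cultures). Each value is the mean of three independent determinations.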
The test system of test [3] is MT4. Description: Cytotoxic dose required to reduce the proliferation of normal uninfected MT-4 cells by 50%. Conditions: Homo sapiens, read-out: CD50 (the source's name). A digest of the protocol: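 Cytotoxicity scored as concentration-dependent inhibition of proliferation of uninfected MT-4 cells by MTT assay. Cells grown in RPMI 1640 + 10% heat-inactivated FCS. CD50 is the mean of three independent determinations.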

`Cc1cn([C@H]2C[C@H](N=[N+]=[N-])[C@@H](CO)O2)c(=O)[nH]c1=O` [ZIDOVUDINE] registered an ED50 in test [1] of 0.04 µM. The SI with MT4 [2] worked out at 1300. The CC50 with MT4 [3] came out at 52 µM.

Compound `COC(CSc1nc(O)c(C(C)C)c(Cc2ccccc2)n1)OC` displayed an ED50 in test [1] of 4 µM. Besides, the SI in the test with MT4 [2] is listed as 8. In addition, the CC50 in the test on MT4 [3] was 32 µM.

The compound `CCc1c(Cc2cc(C)cc(C)c2)n2c(nc1=O)SCC2OC` (configuration not stated) yielded an ED50 in test [1] of 3 µM. Moreover, the SI in the test with MT4 [2] was >33. In addition, the CC50 in the test on MT4 [3] was > 100 µM.

On to `CCc1c(Cc2cc(C)cc(C)c2)n2c(nc1=O)SCC2OCCO` (configuration not stated), for which, in test [1], the ED50 came to 19 µM. Also, in the test on MT4 [2], the SI is reported as >5. For the same compound, the CC50 in the test on MT4 [3] is > 100 µM.

Regarding `CCOC1CSc2nc(=O)c(C(C)C)c(Cc3ccccc3)n21` (configuration not stated), the ED50 in test [1] was 100 µM. The SI with MT4 [2] is on record as >1. Also, the CC50 with MT4 [3] was > 100 µM.

In test [1], `CCc1c(Cc2ccccc2)n2c(nc1=O)SCC2OC` (configuration not stated) gave an ED50 of 36 µM. In addition, the SI in the test on MT4 [2] is >3. In the test with MT4 [3], the CC50 is > 100 µM.

`CCOCn1c(Cc2ccccc2)c(C(C)C)c(=O)[nH]c1=O` [EMIVIRINE]: in test [1], the ED50 was 0.005 µM. Further, the SI in the test on MT4 [2] turned out to be 28000.

With `CCOC1CSc2nc(=O)c(CC)c(Cc3ccccc3)n21` (configuration not stated), the ED50 in test [1] came to 46 µM. For the same compound, the SI in the test on MT4 [2] is recorded as >2. Moreover, in the test with MT4 [3], the CC50 was > 100 µM.

The compound `CCc1c(Cc2cc(C)cc(C)c2)n2c(nc1=O)SCC2CBr` (configuration not stated) yielded an ED50 in test [1] of 2.8 µM. Besides, the SI in the test on MT4 [2] turned out to be 16. In addition, the CC50 in the test on MT4 [3] was 46 µM.

As to `CCc1c(O)nc(SCC2OCCO2)nc1Cc1cc(C)cc(C)c1`, the ED50 in test [1] was found to be 3 µM. Also, the SI with MT4 [2] is 12. The CC50 in the test with MT4 [3] stood at 37 µM.

Take `CCOC(CSc1nc(O)c(CC)c(Cc2cc(C)cc(C)c2)n1)OCC`: the ED50 in test [1] was 21 µM. Further, the SI in the test on MT4 [2] is given as >5. Moreover, the CC50 in the test on MT4 [3] was > 100 µM.

Regarding `CCOC1CSc2nc(=O)c(CC)c(Cc3cc(C)cc(C)c3)n21` (configuration not stated), the ED50 in test [1] turned out to be 0.7 µM. For the same compound, the SI with MT4 [2] was >140. Also, the CC50 in the test on MT4 [3] is > 100 µM.

Consider `CCc1c(O)nc(SCC(OC)OC)nc1Cc1cccc2ccccc12`, for which the ED50 in test [1] was found to be 32 µM. Further, in the test on MT4 [2], the SI is reported as >3. Besides, in the test on MT4 [3], the CC50 was > 100 µM.

The compound `C=CCSc1nc(O)c(CC)c(Cc2ccccc2)n1` showed an ED50 in test [1] of 1.5 µM. In addition, the SI in the test on MT4 [2] was >67. The CC50 in the test on MT4 [3] is > 100 µM.

In the case of `C=CCSc1nc(O)c(CC)c(Cc2cc(C)cc(C)c2)n1`, in test [1], the ED50 turned out to be 2 µM. Further, in the test with MT4 [2], the SI amounted to 34. Further, in the test on MT4 [3], the CC50 amounted to 68 µM.

On to `C=CCSc1nc(O)c(C(C)C)c(Cc2ccccc2)n1`, for which the ED50 in test [1] was 1.5 µM. Moreover, the SI in the test on MT4 [2] is >67. Besides, in the test on MT4 [3], the CC50 is > 100 µM.
